Source: PubChem (several laboratories)
Rows were chosen to be rich in hits. Some 5.2% of all compounds tested hit in one or more screens of this group.
NS3 helicase inh = blocks Hepatitis C virus NS3 helicase unwinding. NS3 helicase DNA unwinding, Cy5 molecular beacon fluorescence. inhibition, % at 10.9 µM. 0.56% of 290,000 active. AID 1800;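 active means inhibition above the mean of all tested compounds plus 3 SD, set per campaign, cut at about 35% in these data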;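 further: 0% = DMSO wells and 100% = thioflavine S control wells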
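Assay system: hepatitis C virus NS3 helicase domain fragment enzyme. Also added: annealed dual-labelled DNA beacon duplex, ATP-started. Timing: 1 h reaction at 25 °C, ATP-initiated. Technique: Cy5 fluorescence at 0 and 60 min, beacon hairpin quenching. Evaluation: % inhibition of unwinding. Replication: one well per compound.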
EBNA-1 inh = blocks EBNA-1 binding to DNA | AID 1950 | inhibition, % at 14.8 µM | EBNA-1 DNA binding, fluorescence polarization | 0.34% of 300,000 active; in the data active means inhibition above about 28%
HCV core dimer = HCV core protein dimerization inhibition. 0.33% of 300,000 active. inhibition, % at 5 µM. TR-FRET GST/Flag-core106 dimerization, 1536-well. AID 1899;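 active means inhibition above the mean of all tested compounds plus 3 SD, set per screening campaign, cut at about 45% in these data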
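Assay system: Tagged HCV core106 pair (GST and Flag) | Buffer or medium: KF-containing HEPES buffer, pH 7.45, DTT, CHAPS, BSA | Also added: Eu donor and XL665 acceptor anti-tag antibodies | Dosing: One concentration, 5 µM, in 0.5% DMSO | Timing: 4 h at 22.5 °C | Technique: TR-FRET 671 and 617 nm emission | Repeats: Singlicate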
M18AAP inhibitor = blocks P. falciparum M18 aspartyl aminopeptidase; recombinant PfM18AAP, H-Glu-NHMec fluorogenic cleavage; inhibition, % at 7.35 µM; 1.2% of 290,000 active;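 active means inhibition above the campaign mean inhibition over all tested compounds plus 3 SD, cut at about 28% in these data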;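 further: 0% = plate median of test compound wells and 100% = 2 mM ZnCl2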
ZTA counter = ZTA (EBV) inhibition in EBNA-1 counter-screen; ZTA-DNA binding, fluorescence polarization; 0.15% of 320,000 active; inhibition, % at 11 µM; P03206; in the data active means inhibition above about 33%
Target sequence (P03206 whole entry, looked up): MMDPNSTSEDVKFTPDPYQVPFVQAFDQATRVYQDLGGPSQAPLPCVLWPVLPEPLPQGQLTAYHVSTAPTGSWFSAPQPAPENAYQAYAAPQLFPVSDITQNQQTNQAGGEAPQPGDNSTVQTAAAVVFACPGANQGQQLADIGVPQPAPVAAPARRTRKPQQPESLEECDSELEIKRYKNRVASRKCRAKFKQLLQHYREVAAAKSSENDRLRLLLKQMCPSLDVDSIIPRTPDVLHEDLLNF
ALR inh = blocks human ALR sulfhydryl oxidase activity; 3.8% of 290,000 active; purified ALR, DTT oxidation, H2O2 HRP-luminol luminescence; P55789; AID 485317; inhibition, % (test concentration not listed);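 active means mean replicate inhibition above about 79%, with every replicate also reaching it, limit read from the data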
Target sequence (P55789 whole entry, looked up): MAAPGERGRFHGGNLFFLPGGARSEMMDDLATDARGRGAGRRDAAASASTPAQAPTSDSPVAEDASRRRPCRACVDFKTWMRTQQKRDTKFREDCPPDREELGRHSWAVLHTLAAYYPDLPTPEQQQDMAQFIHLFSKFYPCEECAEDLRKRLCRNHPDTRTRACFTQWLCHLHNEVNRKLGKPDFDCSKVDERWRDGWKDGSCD
The depositor's hits bear a star; x = no result shown.

SMILES | NS3 helicase inh | EBNA-1 inh | HCV core dimer | M18AAP inhibitor | ZTA counter | ALR inh
C/C(=N\NC(=O)c1csc2ccccc12)c1ccc(O)cc1 | 1 | -4 | -2 | -7 | -13 | 100*
Clc1ccccc1OCCCOc1cccc2cccnc12 | -13 | 0 | -15 | -2 | -11 | 3
COc1ccc(/C=C/C(=O)NC(=S)NNC(=O)c2c(-c3ccccc3)noc2C)cc1 | 0 | -11 | 11 | 3 | -2 | -2
CC(=O)Nc1ccc(NC(=O)CSc2nnc(-c3cccnc3)o2)cc1 | x | -11 | 13 | x | -10 | 98*
N#Cc1cnn(-c2ccccc2)c1NC(=O)CN1CCN(c2ccccc2)CC1 | -7 | -6 | -8 | 8 | -20 | 97*
O=C(CNC(=O)/C=C/c1ccco1)N=Nc1c(O)[nH]c2ccccc12 | 19 | 9 | 13 | 11 | 11 | 49
O=S(=O)(NC1CCCCC1Nc1ccccc1)c1ccccc1 (stereo not given) | 5 | -9 | 3 | 1 | -5 | 99*
Cc1ccc(N=Nc2c(N)[nH]n3c(=O)cc(C)nc23)cc1 | -4 | -4 | -19 | 31* | 9 | 97*
Cc1ccccc1Nc1c(N)c(=O)oc2ccccc12 | 3 | -4 | -2 | 1 | 3 | 99*
COc1cccc(NC(=O)c2cc(-c3ccc(C)o3)nc3ccccc23)c1 | 28 | 2 | 48* | -59 | -2 | -3
Cc1cc(C)cc(N2C(=O)CSC2c2ccccn2)c1 (stereo not given) | 14 | -11 | -3 | 1 | 8 | 99*
Cc1noc(C)c1COc1ccc(C(=O)N2CCN(c3ccccc3O)CC2)cc1 | x | x | x | x | -9 | 7
NNc1nc2ccc(Cl)cc2s1 | 2 | 3 | -2 | 10 | -12 | x
CC1CN(CC(=O)Nc2ccc(S(N)(=O)=O)cc2)CC(C)O1 (stereo not given) | 5 | 1 | 4 | -11 | 3 | -1
c1n[nH]c(NC2=NCCC2)n1 | 0 | 1 | -5 | 4 | 3 | -3
Cc1ccccc1NCCC(=O)Nc1ccc(Cl)cc1 | -11 | -8 | -3 | 1 | 7 | 98*
c1ccc(CCCN2CCN(c3ccccc3)CC2)cc1 | -7 | -7 | 3 | -3 | -5 | 86*
CC(C)=CC(=O)OCc1csc(CC(=O)Nc2ccccc2C)n1 | 1 | 2 | 7 | -7 | -3 | -16
Cc1ccc(/C=N/Nc2ccc(C(=O)O)cc2)o1 | -3 | -11 | -18 | 5 | -5 | 98*
NC(=O)CN1C(=O)NC2(CCCc3sccc32)C1=O (stereo not given) | 16 | -4 | -8 | -1 | -7 | -1
COc1ccc(CCNC(=O)CCC(=O)N2CC(C)Oc3ccccc32)cc1OC (stereo not given) | 2 | 3 | -15 | 3 | -5 | -4
FC(F)(F)c1ccc(Cl)c(-n2c(-c3cc(-c4ccco4)[nH]n3)n[nH]c2=S)c1 | 28 | -7 | 0 | -6 | -8 | 45
CC(=O)Nc1ccc(SC[C@H](Cc2ccccc2)N2CC[C@@H](O)CCC2=O)cc1 | x | x | x | x | -4 | 99*
Cc1ccc(NCc2nc3ccccc3n2C)cc1 | -3 | 0 | -5 | 2 | 8 | -2
CN(C)c1ccc(/C=C2\CCCCC2=O)cc1 | 7 | 7 | -3 | 6 | -2 | 91*
SMILES | NS3 helicase inh | EBNA-1 inh | HCV core dimer | M18AAP inhibitor | ZTA counter | ALR inh
Cc1cccc(-c2nc(CS(=O)CC(=O)N3CCc4ccccc4C3)c(C)o2)c1 (stereo not given) | 5 | -13 | -1 | 0 | 4 | x
O=C(Nc1ccccc1N1CCCC1)c1cccc(Cl)c1Cl | 2 | 4 | -6 | 6 | -5 | 98*
O=C1/C(=C/c2ccc(N3CCCC3)cc2)NC(=S)N1C1CC1 | -1 | -6 | -32 | 0 | 9 | 97*
COc1ccc(Nc2cccccc2=O)cc1 | -9 | 12 | -4 | 0 | 9 | 97*
CC(C(=O)NCc1ccccc1Cl)N1C(=O)c2ccccc2C1=O (stereo not given) | 6 | -10 | 3 | -2 | -2 | -6
CCOC(=O)/C=C1\SCC(=O)N1Cc1nnc(-c2ccccc2Br)o1 | 12 | 1 | 64* | 0 | -4 | -5
CCOc1ccc(NC(=O)CCCNC(=O)Cn2cnc3sc(C)c(C)c3c2=O)cc1 | -6 | -3 | 1 | -13 | -4 | 2
CCSc1cc(C)nc2c(-c3ccc(Cl)cc3)c(C)nn12 | -5 | 13 | -1 | 2 | -5 | 3
Cc1ccc(N/N=C(\C#N)C(N)=S)cc1C | 6 | -4 | 5 | -1 | -2 | x
COc1ccc(/C=N/n2nnnc2N)c(OC)c1 | 7 | x | x | -1 | x | -19
Cc1ccc(C2c3[nH]c4ccccc4c3C[C@H]3C(=O)N(c4ccccc4C(=O)N4CCC(C(=O)O)CC4)C(=O)N23)cc1 (stereo not given in full) | 3 | 3 | 4 | -2 | 7 | 16
Cc1ccc(NC(=O)CSc2nc(O)cc(=O)n2C)cc1 | 8 | 6 | 1 | -2 | 0 | 99*
Cc1[nH]c(=O)[nH]c(=O)c1S(=O)(=O)N1CCN(c2ccccc2F)CC1 | 6 | 14 | 0 | 10 | 3 | -10
COc1cc(/C=C2\SC(=Nc3ccc(Cl)c(C(=O)O)c3)NC2=O)c(Br)c(Br)c1O | 19 | x | x | 3 | x | 98*
COc1cc(SC)ccc1C(=O)N1CCN(c2ccccc2F)CC1 | -17 | 2 | -2 | -9 | 8 | -6
C=CCn1c(NCc2cc(C)ccc2O)nc2ccccc21 | -9 | 4 | 1 | 8 | 3 | 98*
CCn1c(=O)n(CC)c2cc(N3CCCC3)c(NC(=O)c3ccccc3OC)cc21 | 4 | 3 | -5 | 20 | -4 | 60
CSc1cccc(NC(C)=O)c1 | -7 | 11 | -8 | -11 | -11 | -10
C=CCc1cccc(/C=N/NC(=O)CNc2ccccc2)c1O | -10 | -17 | 5 | 0 | 4 | -2
Cc1ccc(N2CCC(N3CCN(C4CCCCC4)C(CCO)C3)CC2)cc1 (stereo not given) | 2 | -2 | 2 | -11 | -8 | 99*
O=C(CC1Sc2ncnn2C1=O)Nc1ccc(Cl)cc1 (stereo not given) | 13 | 6 | 12 | 30* | -3 | 2
COC(=O)C1CCN(C(=O)CSc2nnc(-c3ccccc3)o2)CC1 | x | 3 | -4 | x | 3 | 6
CC1CN(C(=O)Nc2ccc(F)cc2F)CC(C)O1 (stereo not given) | 3 | 14 | 9 | 0 | 11 | -3
O=C(O)c1cccc(NC(=S)N/N=C/c2ccccn2)c1 | 8 | 10 | 11 | 20 | 11 | -6
Cc1ccc(S(=O)(=O)N2CCCCC2)cc1NC(=O)C1CC1 | x | x | x | x | x | -3
CCOc1ccc(C(=O)Nn2cnnc2)cc1OCC | 4 | 1 | 0 | 29* | 14 | -4
